Rows were chosen to be rich in hits. Some 0.7% of all compounds tested hit in one or more screens of this group.
Xi reactivation – reactivates the inactive X chromosome in mouse fibroblasts. XiGFP mouse fibroblasts, % GFP-positive cells imaging, 3 d; cells co-treated with 5-aza-dC sensitizer; scaled so ellipticine positive control = 100%. activation, % at 7.58 µM. hit rate 0.055% among 360,000. AID 743238;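 active means mean normalized replicate activation at least 10% and every replicate at or above 10%; inconclusive means only one of the two criteria met; inactive means mean below 10% and not all replicates reach 10%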
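Schedule: 3 d treatment, 15 min room-temperature fixation; system: 68-5-11 XiGFP fibroblast line; buffer or medium: DMEM plus 5-aza-dC sensitizer; control set: ellipticine 6 µM positive control; compound: one concentration, pinned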
Vif inh – inhibitors of HIV Vif; HEK293T cells, Vif self-association by quenched fluorescence, imaging, 24 h; inhibition, % at 7.49 µM; hit rate 0.35% among 340,000; in the data active means inhibition above about 50%, passing the limit was not always enough; inconclusive means no clear call, values can overlap the other calls; inactive means below about 31%
CaV13 ICDI inh – Disruptors of the CACNA1D IQ motif to Ca2+-dependent inactivation inhibitor domain association, primary screening, Förster resonance energy transfer in intact living …. HEK cells, CFP/YFP FRET ICDI-IQ, plate reader, 10 min; percent FRET-ratio fall versus neutral wells. inhibition, % at 12.3 µM. hit rate 0.098% among 340,000. AID 743397;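 active means mean replicate inhibition of at least 30% and at least 1% of replicates passing that level; inconclusive means only one of the two criteria is met; inactive means neither criterion is met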
Glyco luc inh – blocks N-linked glycosylation in D54 reporter cells. reporter increase, % at 12.5 µM. AID 588692. hit rate 0.23% among 360,000. D54 ERlucT glycosylation luciferase reporter, 24 h; percent of 100 nM tunicamycin response;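 active means mean luciferase reporter signal, scaled so untreated is 0 and the glycosylation-blocking control 100, at or above a set limit in every replicate; inconclusive means mean reaches the limit but not every replicate does; inactive means mean below the limit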;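 further: luciferase carries N-glycosylation sites so blocking glycosylation raises the light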
NPR1 activator – GC-A (human) enzyme activation; P16066; HEK293 GC-A cells, cGMP TR-FRET, EC30 ANP; 0% at EC30 ANP, 100% saturating ANP; activation, % at 10 µM; hit rate 0.14% among 370,000; AID 1671463; in the data active means activation above about 40%
Target sequence (P16066 whole entry, looked up): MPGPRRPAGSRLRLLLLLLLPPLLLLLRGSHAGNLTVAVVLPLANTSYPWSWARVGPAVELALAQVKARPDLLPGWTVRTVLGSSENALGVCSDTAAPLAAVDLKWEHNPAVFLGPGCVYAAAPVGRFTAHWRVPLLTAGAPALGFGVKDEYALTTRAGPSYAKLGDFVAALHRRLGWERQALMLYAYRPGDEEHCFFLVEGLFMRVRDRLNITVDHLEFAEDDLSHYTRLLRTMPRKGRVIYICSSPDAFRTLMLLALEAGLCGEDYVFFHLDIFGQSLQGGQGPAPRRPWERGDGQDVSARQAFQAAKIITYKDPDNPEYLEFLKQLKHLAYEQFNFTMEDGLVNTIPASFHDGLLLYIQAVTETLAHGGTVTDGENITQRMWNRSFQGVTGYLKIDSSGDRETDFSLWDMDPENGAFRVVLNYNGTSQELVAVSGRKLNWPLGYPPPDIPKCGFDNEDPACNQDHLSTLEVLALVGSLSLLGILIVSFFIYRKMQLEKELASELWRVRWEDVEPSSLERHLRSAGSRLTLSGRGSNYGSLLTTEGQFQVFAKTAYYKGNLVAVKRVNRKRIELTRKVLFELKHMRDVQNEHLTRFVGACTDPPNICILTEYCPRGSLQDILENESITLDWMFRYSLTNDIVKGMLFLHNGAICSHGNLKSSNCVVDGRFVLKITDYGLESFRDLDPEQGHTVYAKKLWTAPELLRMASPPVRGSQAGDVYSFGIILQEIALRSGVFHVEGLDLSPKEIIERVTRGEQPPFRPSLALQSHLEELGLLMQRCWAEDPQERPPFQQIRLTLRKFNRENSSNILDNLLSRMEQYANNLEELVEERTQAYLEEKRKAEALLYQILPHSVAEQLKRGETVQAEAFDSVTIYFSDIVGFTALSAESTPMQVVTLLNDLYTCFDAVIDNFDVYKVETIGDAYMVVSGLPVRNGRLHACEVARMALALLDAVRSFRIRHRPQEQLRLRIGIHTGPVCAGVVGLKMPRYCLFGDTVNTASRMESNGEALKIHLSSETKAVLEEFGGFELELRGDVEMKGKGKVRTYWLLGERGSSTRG
NPR2 activator – GC-B (human) receptor activation; hit rate 0.11% among 370,000; P20594; HEK293-GC-B cells, CNP EC30, cGMP TR-FRET; 0% at EC30 CNP, 100% saturating CNP; activation, % at 10 µM;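 active means activation at 10 µM reaching about 35% in either raw or pattern-adjusted values, limit read from the data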
Of the large screens only hits and unclear results are named; the others gave an inactive call; ! = not confirmed by another sample.

C=CCn1c(O)c(C(CC)=NC(C)c2ccccc2)c(=O)[nH]c1=O (stereo unspecified)	Glyco luc inh 25.6 (no result: Xi reactivation)
Nc1nonc1C(=O)N/N=C/c1ccc([N+](=O)[O-])o1	Glyco luc inh 29.8
Cc1cc(C(=O)Nc2ccc3c(c2)OCCO3)nn1C(C)(C)C	none
Cc1ccccc1-c1ccc([C@@H]2[C@H](CO)N3CCCCN(C(=O)Cc4ccccn4)C[C@@H]23)cc1	none (no result: Vif inh, CaV13 ICDI inh, Glyco luc inh, NPR1 activator, NPR2 activator)
C[CH2][Hg][S]c1ccccc1C(=O)O	Glyco luc inh 63.2
COc1ccccc1N1C(=O)NC(=O)/C(=C\c2cnn(-c3ccccc3)c2)C1=O	NPR1 activator 52.1
COC(=O)c1c(C)n(Cc2ccccc2)c2ccc(O)cc12	NPR1 activator 79.8
CCCCn1c(O)c(C(CC)=NC(C)c2ccccc2)c(=O)[nH]c1=O (stereo unspecified)	none (no result: Xi reactivation)
O=C(Cc1ccccc1)OCn1nnc2ccccc2c1=O	Vif inh 140.0 (no result: Xi reactivation)
CC(C)N1C(=O)/C(=C/C=C/c2ccco2)C(=O)N(Cc2ccco2)C1=O	Vif inh inconclusive, Glyco luc inh 30.3 (no result: Xi reactivation)
CCOC(=O)c1c(C)n(Cc2ccccc2)c2ccc(O)cc12	NPR1 activator 85.9 (no result: CaV13 ICDI inh)
CN1CCCN(c2ccc([N+](=O)[O-])nc2)CC1	Vif inh 52.4
COc1ccc(/C=C2/C(=O)N(Cc3ccco3)C(=O)N(C(C)C)C2=O)cc1	none (no result: Vif inh)
CC(=O)N1C[C@@H]2C(c3ccccc3)[C@H](C1)N2C (stereo partly specified)	none (no result: Vif inh, CaV13 ICDI inh, Glyco luc inh, NPR1 activator, NPR2 activator)
C=CCN1[C@@H]2CN(S(C)(=O)=O)C[C@H]1C2c1ccccc1 (stereo partly specified)	none (no result: Vif inh, CaV13 ICDI inh, Glyco luc inh, NPR1 activator, NPR2 activator)
O=C(Cc1ccccc1)OCC(=O)c1ccc(F)cc1	Vif inh 87.3
c1ccc2c(c1)[IH]c1ccccc1-2	Glyco luc inh 53.7
C=C1N2CCC(CC2)C1(O)c1ccc(C)c(C)c1 (stereo unspecified)	Vif inh 51.2 (no result: Xi reactivation)
COC(=O)[C@H]1[C@H](CO)[C@H]2Cn3c(cccc3=O)[C@@H]1N2C(=O)C1CCCC1	none (no result: Vif inh, CaV13 ICDI inh, Glyco luc inh, NPR1 activator, NPR2 activator)
Fc1ccc(CN2CC3NC(C2)C3c2ccc(Br)cc2)cc1 (stereo unspecified)	none (no result: Vif inh, CaV13 ICDI inh, Glyco luc inh, NPR1 activator, NPR2 activator)
COc1ccc(C(=O)N/N=C/C23CC[C@@H](O)CC2(O)CC[C@@H]2[C@@H]3CCC3(C)C(C4=CC(=O)OC4)CCC23O)cc1 (stereo partly specified)	Glyco luc inh 37.7
N/C(=N\[N+](=O)[O-])N/N=C/c1ccc(O)cc1	none (no result: Xi reactivation)
C=COCCn1c(C)c(C(=O)OCC)c2cc(O)ccc21	none (no result: Xi reactivation)
Cc1cc(Cl)ccc1C(=O)C1CCCN(Cc2ccon2)C1 (stereo unspecified)	none
C=C1N2CCC(CC2)C1(O)c1ccc(C)cc1 (stereo unspecified)	none (no result: Xi reactivation)
O=C1OC(c2ccc(Br)cc2)=N/C1=C\N1CC2CC(C1)c1cccc(=O)n1C2 (stereo unspecified)	none
O=C1NC(=O)C(=Cc2ccc(N3CCN(C(=O)c4ccccc4)CC3)c([N+](=O)[O-])c2)C(=O)N1	none
O=C(Nc1ccc2c(c1)OCO2)c1cn(Cc2ccc(F)cc2)nn1	Vif inh 53.5 (no result: Xi reactivation)
O=C1OC(c2ccc([N+](=O)[O-])cc2)=N/C1=C/N1CC2CC(C1)c1cccc(=O)n1C2 (stereo unspecified)	Vif inh 52.4
ClCCOCCCl	Glyco luc inh 85.1 (no result: Xi reactivation, CaV13 ICDI inh)
FC(F)(F)CN1C[C@@H]2C(c3ccccc3)[C@H](C1)N2CC1CC1 (stereo partly specified)	none (no result: Vif inh, CaV13 ICDI inh, Glyco luc inh, NPR1 activator, NPR2 activator)
CCOP(=S)(OCC)Oc1cc(C)nc(C(C)C)n1	NPR2 activator 74.4
CC(C)CC#Cc1ccc([C@H]2[C@H](CO)N3CCCCN(C(=O)Cc4ccccn4)C[C@@H]23)cc1	none (no result: Vif inh, CaV13 ICDI inh, Glyco luc inh, NPR1 activator, NPR2 activator)
CNc1cc(N2CCNCC2)ccc1[N+](=O)[O-]	Vif inh 50.9
O=C(Cc1ccccc1)OCC(=O)c1ccccc1	none (no result: CaV13 ICDI inh)
CN1CCc2nc3ccc(F)cc3c(C(N)=O)c2C1	Vif inh 60.2 (no result: Xi reactivation)
Nc1c(Br)cc2c3c(cccc13)-c1ccccc1-2	Xi reactivation 27.4 (no result: Vif inh, Glyco luc inh)
C=CCN1[C@@H]2CN(C(=O)NC(C)C)C[C@H]1C2c1ccc(Br)cc1 (stereo partly specified)	none (no result: Vif inh, CaV13 ICDI inh, Glyco luc inh, NPR1 activator, NPR2 activator)
O=C(O)[C@H]1[C@H](CO)[C@H]2Cn3c(ccc(-c4cccc(F)c4)c3=O)[C@@H]1N2CCc1ccccc1	none (no result: Vif inh, CaV13 ICDI inh, Glyco luc inh, NPR1 activator, NPR2 activator)
O=C(c1cccc2ccccc12)C1CCCN(Cc2ccon2)C1 (stereo unspecified)	Xi reactivation 26.6
CC=Cc1ccc2n(c1=O)C[C@@H]1[C@@H](CO)[C@H](C(=O)OC)[C@H]2N1C(=O)CC (mixture of isomers)	none (no result: Vif inh, CaV13 ICDI inh, Glyco luc inh, NPR1 activator, NPR2 activator)
CCOC(=O)c1nc2ccccc2c(=O)n1-c1ccc(C)cc1	none (no result: Xi reactivation)
FC(F)(F)CN1C[C@@H]2C(c3ccc(Br)cc3)[C@H](C1)N2CC1CC1 (stereo partly specified)	none (no result: Vif inh, CaV13 ICDI inh, Glyco luc inh, NPR1 activator, NPR2 activator)
CN1[C@@H]2CN(CC3CC3)C[C@H]1C2c1ccc(Br)cc1 (stereo partly specified)	none (no result: Vif inh, CaV13 ICDI inh, Glyco luc inh, NPR1 activator, NPR2 activator)
CCCCCCn1c(N)c(C(=O)NCCN2CCOCC2)c2nc3ccccc3nc21	NPR2 activator 35.7 (no result: Xi reactivation, CaV13 ICDI inh)
COc1cccc(-c2ccc([C@@H]3[C@H]4CN(C(=O)Cc5ccncc5)CCCCN4[C@H]3CO)cc2)c1	none (no result: Vif inh, CaV13 ICDI inh, Glyco luc inh, NPR1 activator, NPR2 activator)
COc1cc(/C=C/[N+](=O)[O-])ccc1O	Glyco luc inh 29.2 (no result: CaV13 ICDI inh)
O=C1NC(=O)N(Cc2ccccc2)C(=O)/C1=C/C=C/c1ccco1	Glyco luc inh 32.1
c1cc2c(cc1[C@H]1OC[C@H]3[C@@H]1CO[C@H]3c1ccc3c(c1)OCO3)OCO2	none
FC(F)(F)CN1C[C@@H]2N[C@H](C1)C2c1ccc(Br)cc1 (stereo partly specified)	none (no result: Vif inh, CaV13 ICDI inh, Glyco luc inh, NPR1 activator, NPR2 activator)
CC(=O)c1c(C)n(Cc2ccccc2)c2ccc(O)cc12	NPR1 activator 73.9
O=C1NC(=O)C(=Cc2cc([N+](=O)[O-])ccc2N2CCCCC2)C(=O)N1	Vif inh 59.0
CC(C)NC(=O)N1C[C@@H]2N[C@H](C1)C2c1ccccc1 (stereo partly specified)	none (no result: Vif inh, CaV13 ICDI inh, Glyco luc inh, NPR1 activator, NPR2 activator)
CC12CC[C@H]3[C@@H](CCC4(O)C[C@H](O)CCC34/C=N/NC(=O)c3ccccc3O)C1(O)CCC2C1=CC(=O)OC1 (stereo partly specified)	Glyco luc inh 31.7
CN(C)c1ccc(/C=C/c2cc[n+](C)c3ccccc23)cc1	Glyco luc inh 39.5!
N#CC1=C(N)Oc2cc(O)ccc2C1c1ccc2c(c1)OCO2 (stereo unspecified)	CaV13 ICDI inh 143.9, NPR1 activator 44.4
Nc1c2c(nc3ccccc13)CCN(Cc1ccccc1)C2	none

High-throughput results: PubChem, several laboratories
